The record followed here is PubChem BioAssay AID1624 (Sanford-Burnham Center for Chemical Genomics, 2009).

This experiment concerns PPC-1 cells, TRAIL potentiation, ATPlite luminescence, 24 h. As to the kind of experiment: TRAIL killing potentiation in PPC-1 cells, confirmation, cell-based, ATPlite luminescence (AID 1624). The following applies: stronger effect = higher value. The method, boiled down: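 Schedule: 4 h compound pretreatment, then 24 h TRAIL exposure, 37 °C. System: PPC-1 human cancer cell line. Detection: ATP-based luminescence (ATPlite). Also added: TRAIL added after compound pretreatment. Dosing: compound at 1.25 to 5 µM final concentration.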

[1] abbreviates: compound alone cytotoxicity, at 5 µM.
Setting [2] is: compound plus TRAIL, at 1.25 µM.

`CCSc1nc(-c2ccccc2)nc(C(Cl)Cl)n1`: the cytotoxicity with TRAIL is 96% (at 5 µM); 43% under setting [2]; 61% (compound plus TRAIL, at 2.5 µM). For the same compound, the cytotoxicity without TRAIL was 41% under setting [1]; 18% (compound alone, at 1.25 µM); 26% (compound alone, at 2.5 µM).

On to `CSc1nc(-c2ccc(C)cc2)nc(C(Cl)Cl)n1`, for which the cytotoxicity with TRAIL is 100% (at 5 µM); 94% under setting [2]; 100% (compound plus TRAIL, at 2.5 µM). Besides, the cytotoxicity without TRAIL reads like this: under setting [1], 45%; (compound alone, at 1.25 µM) 49%; (compound alone, at 2.5 µM) 48%.

Consider `CSc1nc(-c2ccccc2)nc(C(Cl)Cl)n1`, for which the cytotoxicity with TRAIL (at 5 µM) is 100%; the cytotoxicity with TRAIL under setting [2] was found to be 83%; the cytotoxicity with TRAIL (compound plus TRAIL, at 2.5 µM) was 96%. Further, the cytotoxicity without TRAIL under setting [1] was 56%; the cytotoxicity without TRAIL (compound alone, at 1.25 µM) came out at 52%; the cytotoxicity without TRAIL (compound alone, at 2.5 µM) came to 56%.
